According to ChEMBL document CHEMBL1800046, “Design, synthesis, and X-ray crystallographic studies of α-aryl substituted fosmidomycin analogues as inhibitors of Mycobacterium tuberculosis 1-deoxy-D-xylulose 5-phosphate reductoisomerase” (J Med Chem, 2011):

Experiments:
[1] = test system: Mycobacterium tuberculosis; test: Antibacterial activity against Mycobacterium tuberculosis H37Rv ATCC 27294 after 14 days by microplate alamar blue assay; format: functional; conditions: H37Rv ATCC 27294, 336 h
Procedure, shortened: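 Resazurin (Alamar blue) dye readout in 96-well format. Serially diluted compound added to a log-phase culture of M. tuberculosis H37Rv (ATCC 27294). MIC recorded in µg/ml.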

[2] = test system: Mycobacterium tuberculosis; test: Inhibition of Mycobacterium tuberculosis DXR-catalyzed NADPH-dependent rearrangement and reduction of DXP to form MEP at 100 uM measured every 5 secs for 500 secs by spectrophotometric analysis
Procedure, shortened: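 Screened with inhibitor at 100 µM. Started by adding DXP, at 22 °C. A340 for NADPH read every 5 s over 500 s. Initial velocity from the linear slope, compared with the uninhibited reaction.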

[3] = Inhibition of Mycobacterium tuberculosis DXR-catalyzed NADPH-dependent rearrangement and reduction of DXP to form MEP measured every 5 secs for 500 secs by spectrophotometric analysis

SMILES | MIC [1] | inhibition [2] | IC50 [3]
CCOP(=O)(O)C(CCNC(C)=O)c1ccccc1-c1cccnc1 (racemic) | > 32 µg/mL | 20% | 
CC(=O)N(O)CCC1c2ccccc2COP1(=O)O (racemic) | > 32 µg/mL | 12% | 
CC(=O)N(O)CCCP(=O)(O)O [FR-900098] |  |  | 0.16 µM
CC(=O)N(O)CCC(c1ccccc1CCO)P(=O)(O)O (racemic) | > 32 µg/mL | 35% | 150 µM
CC(=O)N(O)CCC(c1ccccc1Br)P(=O)(O)O (racemic) | > 32 µg/mL | 38% | 210 µM
CCOP(=O)(OCC)C(CCN(O)C(C)=O)c1ccc(Cl)c(Cl)c1 (racemic) |  |  | > 100 µM
CC(=O)N(O)CCC(c1ccccc1-c1cccs1)P(=O)(O)O (racemic) | > 32 µg/mL | 30% | 
CCOP(=O)(OCC)C(CCN(O)C=O)c1ccc(Cl)c(Cl)c1 (racemic) |  |  | > 100 µM
CCOP(=O)(O)C(CCN(O)C=O)c1ccc(Cl)c(Cl)c1 (racemic) |  |  | 38 µM
CC(=O)N(O)CCC(c1ccccc1CO)P(=O)(O)O (racemic) | > 32 µg/mL | 36% | 465 µM
O=CN(O)CCCP(=O)(O)O [FOSMIDOMYCIN] |  |  | 0.08 µM
CC(=O)N(O)CCC(c1ccccc1-c1cccnc1)P(=O)(O)O (racemic) | > 32 µg/mL | 20% | 
COCc1ccccc1C(CCN(O)C(C)=O)P(=O)(O)O (racemic) | > 32 µg/mL | 30% | 
O=CN(O)CCC(c1ccccc1Br)P(=O)(O)O (racemic) | > 32 µg/mL | 93% | 5.6 µM
CC(=O)N(O)CCC(c1ccccc1C#N)P(=O)(O)O (racemic) | > 32 µg/mL | 30% | 
CC(=O)N(O)CCC(c1ccccc1C)P(=O)(O)O (racemic) | > 32 µg/mL | 55% | 205 µM
CCOP(=O)(O)C(CCN(O)C(C)=O)c1ccc(Cl)c(Cl)c1 (racemic) |  |  | 22 µM
CC(=O)N(O)CCC(c1ccccc1)P(=O)(O)O (racemic) | > 32 µg/mL | 92% | 7.4 µM
